From ChEMBL document CHEMBL4385665, “Synthesis of N-arylindazole-3-carboxamide and N-benzoylindazole derivatives and their evaluation against α-MSH-stimulated melanogenesis” (Bioorg Med Chem Lett, 2019)
pIC50: −log10 of the molar value.

Columns and labels:
B16 [1] = assay: Inhibition of alpha-MSH-stimulated melanogenesis in mouse B16 cells assessed as reduction in melanin production incubated for 3 days; format: functional, cell-based; conditions: B16, 72 h
Summary of the method: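 B16 melanoma cells stimulated with α-MSH (100nM) and incubated with test agent for three days. Melanin released into the culture medium was quantified by sample absorbance against a synthetic melanin standard, and IC50 values were derived from inhibition of melanin formation.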

B16 [2] = assay: Potency index, ratio of IC50 for arbutin to IC50 for test compound for inhibition of alpha-MSH-stimulated melanogenesis in mouse B16 cells assessed as reduction in melanin production incubated for 3 days; format: functional

## O=C(Nc1ccccc1O)c1n[nH]c2ccccc12
B16 [1]
  pIC50: 4.68

## COC(=O)c1ccc(NC(=O)c2n[nH]c3ccccc23)cc1
B16 [1]
  pIC50: 4.16

## O=C(Nc1ccc(OC(F)(F)F)cc1)c1n[nH]c2ccccc12
B16 [1]
  pIC50: 4.89
B16 [2]
  Ratio IC50: 5

## O=C(Nc1ccc(C(F)(F)F)cc1)c1n[nH]c2ccccc12
B16 [1]
  pIC50: 4.82
B16 [2]
  Ratio IC50: 4

## O=C(Nc1ccc(Cl)cc1)c1n[nH]c2ccccc12
B16 [1]
  pIC50: 4.03

## Cc1cccc(NC(=O)c2n[nH]c3ccccc23)c1
B16 [1]
  pIC50: 4.82

## Cc1ccc(NC(=O)c2n[nH]c3ccccc23)cc1
B16 [1]
  pIC50: 4.42

## COc1cccc(NC(=O)c2n[nH]c3ccccc23)c1
B16 [1]
  pIC50: 4.44

## O=C(Nc1ccc(O)cc1)c1n[nH]c2ccccc12
B16 [1]
  pIC50: 4.74

## O=C(c1ccc(Cl)cc1)n1ncc2cc([N+](=O)[O-])ccc21
B16 [1]
  pIC50: 4.22

## O=C(Nc1ccccc1)c1n[nH]c2ccccc12
B16 [1]
  pIC50: 4.40

## OC[C@H]1O[C@@H](Oc2ccc(O)cc2)[C@H](O)[C@@H](O)[C@@H]1O [ARBUTIN]
B16 [1]
  pIC50: 4.19

## O=C(Cc1cccs1)n1ncc2cc([N+](=O)[O-])ccc21
B16 [1]
  pIC50: 4.26

## Cc1cccc(C(=O)n2ncc3cc([N+](=O)[O-])c(Br)cc32)c1
B16 [1]
  pIC50: 4.55

## COc1ccc(NC(=O)c2n[nH]c3ccccc23)cc1
B16 [1]
  pIC50: 4.70

## O=C(c1ccccc1)n1ncc2cc([N+](=O)[O-])c(Br)cc21
B16 [1]
  pIC50: 4.49

## O=C(Nc1cccc(O)c1)c1n[nH]c2ccccc12
B16 [1]
  pIC50: 4.46

## O=C(c1ccccc1Cl)n1ncc2cc([N+](=O)[O-])c(Br)cc21
B16 [1]
  pIC50: 4.60
B16 [2]
  Ratio IC50: 4

## COc1ccccc1NC(=O)c1n[nH]c2ccccc12
B16 [1]
  pIC50: 4.80
B16 [2]
  Ratio IC50: 4

## O=C(c1ccccc1)n1ncc2cc([N+](=O)[O-])ccc21
B16 [1]
  pIC50: 4.29

## O=C(c1ccccc1Cl)n1ncc2cc([N+](=O)[O-])ccc21
B16 [1]
  pIC50: 5.15
B16 [2]
  Ratio IC50: 9

## Cc1cccc(C(=O)n2ncc3cc([N+](=O)[O-])ccc32)c1
B16 [1]
  pIC50: 4.11
